Data: ChEMBL document CHEMBL5058577, “EUbOPEN Chemogenomics Library 2 (Multiplex)” (2022)

System: Fibroblast
Test: Multiplex assay against human fibroblast
Assay type: toxicity, cell-based
How it was run: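 At seeding, live cells were stained with Hoechst33342, BioTracker Green Microtubule Cytoskeleton Dye, MitoTracker Red and Annexin V Alexa Fluor 680. After compound addition they were imaged on a CQ1 microscope at 37°C and 5% CO2, and CellPathfinder machine-learning gating sorted them into Hoechst high-intensity objects or normal cells, with normal cells further split into healthy, pyknosed or fragmented nuclei and pyknosed cells into mitotic or apoptotic. Tubulin, mitochondrial-mass and membrane-permeability phenotypes are given as per cents of cells with healthy nuclei.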

[1] = 12 h, 1 µM, compound concentration 1 uM, replicate 1
[2] = 12 h, 1 µM, compound concentration 1 uM, replicate 2
[3] = 12 h, 10 µM, compound concentration 10 uM, replicate 1
[4] = 12 h, 10 µM, compound concentration 10 uM, replicate 2
[5] = 24 h, 1 µM, compound concentration 1 uM, replicate 1
[6] = 24 h, 1 µM, compound concentration 1 uM, replicate 2
[7] = 24 h, 10 µM, compound concentration 10 uM, replicate 1
[8] = 24 h, 10 µM, compound concentration 10 uM, replicate 2
[9] = 48 h, 1 µM, compound concentration 1 uM, replicate 1
[10] = 48 h, 1 µM, compound concentration 1 uM, replicate 2
[11] = 48 h, 10 µM, compound concentration 10 uM, replicate 1
[12] = 48 h, 10 µM, compound concentration 10 uM, replicate 2

SMILES: COc1cc(OC2CCN(C(C)=O)CC2)ccc1C(=O)N1CCC(N2C(=O)OCc3ccccc32)CC1
- Population Apoptotic (%) [1]: 41%
- Population Fragmented Nuclei (%) [1]: 12%
- Population Healthy Nuclei (%) [1]: 64%
- Population Hoechst High Intensity Objects (%) [1]: 5%
- Population Membrane Permeable-Phenotype (%) [1]: 2%
- Population Mitochondria Different-Phenotype (%) [1]: 5%
- Population Mitotic Cells (%) [1]: 58%
- Population Normal (%) [1]: 94%
- Population Pyknosed Nuclei (%) [1]: 22%
- Population Tubulin-Different-Phenotype (%) [1]: 32%
- Total Cell Count [1]: 157
- Population Apoptotic (%) [2]: 40%
- Population Fragmented Nuclei (%) [2]: 29%
- Population Healthy Nuclei (%) [2]: 52%
- Population Hoechst High Intensity Objects (%) [2]: 3%
- Population Membrane Permeable-Phenotype (%) [2]: 0%
- Population Mitochondria Different-Phenotype (%) [2]: 3%
- Population Mitotic Cells (%) [2]: 59%
- Population Normal (%) [2]: 96%
- Population Pyknosed Nuclei (%) [2]: 17%
- Population Tubulin-Different-Phenotype (%) [2]: 34%
- Total Cell Count [2]: 159
- Population Apoptotic (%) [3]: 52%
- Population Fragmented Nuclei (%) [3]: 10%
- Population Healthy Nuclei (%) [3]: 73%
- Population Hoechst High Intensity Objects (%) [3]: 3%
- Population Membrane Permeable-Phenotype (%) [3]: 0%
- Population Mitochondria Different-Phenotype (%) [3]: 6%
- Population Mitotic Cells (%) [3]: 48%
- Population Normal (%) [3]: 96%
- Population Pyknosed Nuclei (%) [3]: 16%
- Population Tubulin-Different-Phenotype (%) [3]: 54%
- Total Cell Count [3]: 161
- Population Apoptotic (%) [4]: 37%
- Population Fragmented Nuclei (%) [4]: 32%
- Population Healthy Nuclei (%) [4]: 40%
- Population Hoechst High Intensity Objects (%) [4]: 6%
- Population Membrane Permeable-Phenotype (%) [4]: 2%
- Population Mitochondria Different-Phenotype (%) [4]: 10%
- Population Mitotic Cells (%) [4]: 62%
- Population Normal (%) [4]: 93%
- Population Pyknosed Nuclei (%) [4]: 28%
- Population Tubulin-Different-Phenotype (%) [4]: 56%
- Total Cell Count [4]: 134
- Population Apoptotic (%) [5]: 63%
- Population Fragmented Nuclei (%) [5]: 19%
- Population Healthy Nuclei (%) [5]: 63%
- Population Hoechst High Intensity Objects (%) [5]: 1%
- Population Membrane Permeable-Phenotype (%) [5]: 0%
- Population Mitochondria Different-Phenotype (%) [5]: 4%
- Population Mitotic Cells (%) [5]: 36%
- Population Normal (%) [5]: 98%
- Population Pyknosed Nuclei (%) [5]: 17%
- Population Tubulin-Different-Phenotype (%) [5]: 32%
- Total Cell Count [5]: 170
- Population Apoptotic (%) [6]: 48%
- Population Fragmented Nuclei (%) [6]: 28%
- Population Healthy Nuclei (%) [6]: 51%
- Population Membrane Permeable-Phenotype (%) [6]: 5%
- Population Mitochondria Different-Phenotype (%) [6]: 3%
- Population Mitotic Cells (%) [6]: 51%
- Population Pyknosed Nuclei (%) [6]: 19%
- Population Tubulin-Different-Phenotype (%) [6]: 31%
- Total Cell Count [6]: 155
- Population Apoptotic (%) [7]: 36%
- Population Fragmented Nuclei (%) [7]: 13%
- Population Healthy Nuclei (%) [7]: 74%
- Population Hoechst High Intensity Objects (%) [7]: 7%
- Population Membrane Permeable-Phenotype (%) [7]: 1%
- Population Mitochondria Different-Phenotype (%) [7]: 7%
- Population Mitotic Cells (%) [7]: 63%
- Population Normal (%) [7]: 92%
- Population Pyknosed Nuclei (%) [7]: 11%
- Population Tubulin-Different-Phenotype (%) [7]: 39%
- Total Cell Count [7]: 172
- Population Apoptotic (%) [8]: 43%
- Population Fragmented Nuclei (%) [8]: 34%
- Population Healthy Nuclei (%) [8]: 48%
- Population Membrane Permeable-Phenotype (%) [8]: 3%
- Population Mitochondria Different-Phenotype (%) [8]: 10%
- Population Mitotic Cells (%) [8]: 56%
- Population Pyknosed Nuclei (%) [8]: 17%
- Population Tubulin-Different-Phenotype (%) [8]: 70%
- Total Cell Count [8]: 145
- Population Apoptotic (%) [9]: 40%
- Population Fragmented Nuclei (%) [9]: 14%
- Population Healthy Nuclei (%) [9]: 70%
- Population Hoechst High Intensity Objects (%) [9]: 7%
- Population Membrane Permeable-Phenotype (%) [9]: 0%
- Population Mitochondria Different-Phenotype (%) [9]: 5%
- Population Mitotic Cells (%) [9]: 59%
- Population Normal (%) [9]: 92%
- Population Pyknosed Nuclei (%) [9]: 14%
- Population Tubulin-Different-Phenotype (%) [9]: 35%
- Total Cell Count [9]: 160
- Population Apoptotic (%) [10]: 58%
- Population Fragmented Nuclei (%) [10]: 32%
- Population Healthy Nuclei (%) [10]: 52%
- Population Hoechst High Intensity Objects (%) [10]: 3%
- Population Membrane Permeable-Phenotype (%) [10]: 4%
- Population Mitochondria Different-Phenotype (%) [10]: 4%
- Population Mitotic Cells (%) [10]: 41%
- Population Normal (%) [10]: 96%
- Population Pyknosed Nuclei (%) [10]: 15%
- Population Tubulin-Different-Phenotype (%) [10]: 43%
- Total Cell Count [10]: 163
- Population Apoptotic (%) [11]: 57%
- Population Fragmented Nuclei (%) [11]: 10%
- Population Healthy Nuclei (%) [11]: 79%
- Population Hoechst High Intensity Objects (%) [11]: 5%
- Population Membrane Permeable-Phenotype (%) [11]: 0%
- Population Mitochondria Different-Phenotype (%) [11]: 13%
- Population Mitotic Cells (%) [11]: 42%
- Population Normal (%) [11]: 94%
- Population Pyknosed Nuclei (%) [11]: 9%
- Population Tubulin-Different-Phenotype (%) [11]: 51%
- Total Cell Count [11]: 155
- Population Apoptotic (%) [12]: 56%
- Population Fragmented Nuclei (%) [12]: 36%
- Population Healthy Nuclei (%) [12]: 51%
- Population Hoechst High Intensity Objects (%) [12]: 3%
- Population Membrane Permeable-Phenotype (%) [12]: 3%
- Population Mitochondria Different-Phenotype (%) [12]: 10%
- Population Mitotic Cells (%) [12]: 43%
- Population Normal (%) [12]: 96%
- Population Pyknosed Nuclei (%) [12]: 12%
- Population Tubulin-Different-Phenotype (%) [12]: 69%
- Total Cell Count [12]: 134

SMILES: CN1CCC(C(=O)c2cccc(NC(=O)c3c(F)cc(F)cc3F)n2)CC1
- Population Apoptotic (%) [1]: 28%
- Population Fragmented Nuclei (%) [1]: 16%
- Population Healthy Nuclei (%) [1]: 64%
- Population Hoechst High Intensity Objects (%) [1]: 3%
- Population Membrane Permeable-Phenotype (%) [1]: 1%
- Population Mitochondria Different-Phenotype (%) [1]: 4%
- Population Mitotic Cells (%) [1]: 71%
- Population Normal (%) [1]: 96%
- Population Pyknosed Nuclei (%) [1]: 18%
- Population Tubulin-Different-Phenotype (%) [1]: 28%
- Total Cell Count [1]: 153
- Population Apoptotic (%) [2]: 40%
- Population Fragmented Nuclei (%) [2]: 28%
- Population Healthy Nuclei (%) [2]: 53%
- Population Hoechst High Intensity Objects (%) [2]: 2%
- Population Membrane Permeable-Phenotype (%) [2]: 5%
- Population Mitochondria Different-Phenotype (%) [2]: 10%
- Population Mitotic Cells (%) [2]: 60%
- Population Normal (%) [2]: 97%
- Population Tubulin-Different-Phenotype (%) [2]: 43%
- Total Cell Count [2]: 142
- Population Apoptotic (%) [3]: 32%
- Population Fragmented Nuclei (%) [3]: 12%
- Population Healthy Nuclei (%) [3]: 74%
- Population Hoechst High Intensity Objects (%) [3]: 4%
- Population Membrane Permeable-Phenotype (%) [3]: 1%
- Population Mitochondria Different-Phenotype (%) [3]: 7%
- Population Mitotic Cells (%) [3]: 67%
- Population Normal (%) [3]: 95%
- Population Pyknosed Nuclei (%) [3]: 13%
- Population Tubulin-Different-Phenotype (%) [3]: 42%
- Total Cell Count [3]: 266
- Population Apoptotic (%) [4]: 36%
- Population Fragmented Nuclei (%) [4]: 23%
- Population Healthy Nuclei (%) [4]: 54%
- Population Membrane Permeable-Phenotype (%) [4]: 6%
- Population Mitochondria Different-Phenotype (%) [4]: 6%
- Population Mitotic Cells (%) [4]: 63%
- Population Pyknosed Nuclei (%) [4]: 22%
- Population Tubulin-Different-Phenotype (%) [4]: 63%
- Total Cell Count [4]: 142
- Population Apoptotic (%) [5]: 45%
- Population Fragmented Nuclei (%) [5]: 12%
- Population Healthy Nuclei (%) [5]: 74%
- Population Hoechst High Intensity Objects (%) [5]: 1%
- Population Membrane Permeable-Phenotype (%) [5]: 0%
- Population Mitochondria Different-Phenotype (%) [5]: 2%
- Population Mitotic Cells (%) [5]: 55%
- Population Normal (%) [5]: 98%
- Population Pyknosed Nuclei (%) [5]: 12%
- Population Tubulin-Different-Phenotype (%) [5]: 21%
- Total Cell Count [5]: 156
- Population Apoptotic (%) [6]: 40%
- Population Fragmented Nuclei (%) [6]: 34%
- Population Healthy Nuclei (%) [6]: 43%
- Population Membrane Permeable-Phenotype (%) [6]: 6%
- Population Mitochondria Different-Phenotype (%) [6]: 10%
- Population Mitotic Cells (%) [6]: 59%
- Population Pyknosed Nuclei (%) [6]: 21%
- Population Tubulin-Different-Phenotype (%) [6]: 45%
- Total Cell Count [6]: 148
- Population Apoptotic (%) [7]: 54%
- Population Fragmented Nuclei (%) [7]: 13%
- Population Healthy Nuclei (%) [7]: 71%
- Population Hoechst High Intensity Objects (%) [7]: 3%
- Population Membrane Permeable-Phenotype (%) [7]: 0%
- Population Mitochondria Different-Phenotype (%) [7]: 6%
- Population Mitotic Cells (%) [7]: 45%
- Population Normal (%) [7]: 96%
- Population Pyknosed Nuclei (%) [7]: 14%
- Population Tubulin-Different-Phenotype (%) [7]: 37%
- Total Cell Count [7]: 258
- Population Apoptotic (%) [8]: 37%
- Population Fragmented Nuclei (%) [8]: 30%
- Population Healthy Nuclei (%) [8]: 50%
- Population Hoechst High Intensity Objects (%) [8]: 2%
- Population Membrane Permeable-Phenotype (%) [8]: 5%
- Population Mitochondria Different-Phenotype (%) [8]: 8%
- Population Mitotic Cells (%) [8]: 62%
- Population Normal (%) [8]: 97%
- Population Pyknosed Nuclei (%) [8]: 19%
- Population Tubulin-Different-Phenotype (%) [8]: 65%
- Total Cell Count [8]: 153
- Population Apoptotic (%) [9]: 71%
- Population Fragmented Nuclei (%) [9]: 16%
- Population Healthy Nuclei (%) [9]: 74%
- Population Hoechst High Intensity Objects (%) [9]: 3%
- Population Membrane Permeable-Phenotype (%) [9]: 0%
- Population Mitochondria Different-Phenotype (%) [9]: 1%
- Population Mitotic Cells (%) [9]: 28%
- Population Normal (%) [9]: 96%
- Population Pyknosed Nuclei (%) [9]: 8%
- Population Tubulin-Different-Phenotype (%) [9]: 25%
- Total Cell Count [9]: 164
- Population Apoptotic (%) [10]: 56%
- Population Fragmented Nuclei (%) [10]: 42%
- Population Healthy Nuclei (%) [10]: 46%
- Population Hoechst High Intensity Objects (%) [10]: 2%
- Population Membrane Permeable-Phenotype (%) [10]: 5%
- Population Mitochondria Different-Phenotype (%) [10]: 5%
- Population Mitotic Cells (%) [10]: 43%
- Population Normal (%) [10]: 97%
- Population Pyknosed Nuclei (%) [10]: 10%
- Population Tubulin-Different-Phenotype (%) [10]: 67%
- Total Cell Count [10]: 156
- Population Apoptotic (%) [11]: 71%
- Population Fragmented Nuclei (%) [11]: 17%
- Population Healthy Nuclei (%) [11]: 71%
- Population Hoechst High Intensity Objects (%) [11]: 5%
- Population Membrane Permeable-Phenotype (%) [11]: 0%
- Population Mitochondria Different-Phenotype (%) [11]: 7%
- Population Mitotic Cells (%) [11]: 28%
- Population Normal (%) [11]: 94%
- Population Pyknosed Nuclei (%) [11]: 10%
- Population Tubulin-Different-Phenotype (%) [11]: 40%
- Total Cell Count [11]: 272
- Population Apoptotic (%) [12]: 54%
- Population Fragmented Nuclei (%) [12]: 36%
- Population Healthy Nuclei (%) [12]: 55%
- Population Hoechst High Intensity Objects (%) [12]: 3%
- Population Membrane Permeable-Phenotype (%) [12]: 3%
- Population Mitochondria Different-Phenotype (%) [12]: 3%
- Population Mitotic Cells (%) [12]: 45%
- Population Normal (%) [12]: 96%
- Population Pyknosed Nuclei (%) [12]: 7%
- Population Tubulin-Different-Phenotype (%) [12]: 69%
- Total Cell Count [12]: 152
